We go through one compound from ChEMBL document CHEMBL1123247, “Nucleoside conjugates. 7. Synthesis and antitumor activity of 1-beta-D-arabinofuranosylcytosine conjugates of ether lipids” (J Med Chem, 1986).

Assay [1] has as its system L1210. Kind of assay: Antitumor activity was determined against the ic implanted L1210 lymphoid leukemia in mice by change in body weight at 300 mg/kg (1 qd treatment schedule) dosage.
For assay [2], the system named is P388. Kind of assay: Antitumor activity against ip implanted P388 leukemia in mice expressed as active dose range (1 qd treatment schedule) required to produce increase in life span by >25% was determined; Range is 200-300. Type of assay: functional, Mus musculus. A digest of the protocol: (§1)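 P388 leukemia: 1 × 10^6 cells were given ip on day 0 to DBA/2J mice, groups of 6 (23-33 g). Treatment was ip from 24 h after inoculation, vehicle 0.9% NaCl with 0.5% Tween-80. Mice were observed daily until death or 45 days. Median survival T/C was calculated from survivors per NCI protocols, and ILS = (T/C − 1) × 100. Active range means doses giving ILS ≥25%; optimal dose means greatest ILS.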

In assay [3] the test system is L1210. Kind of assay: Antitumor activity was determined against the ic implanted L1210 lymphoid leukemia in mice by percent increase in life span at 300 mg/kg (1 qd treatment schedule) dosage. It counts as functional, Mus musculus. A digest of the protocol: (§2)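 DBA/2J mice, groups of 6 (26-32 g), got 1 × 10^5 L1210 cells ic on day 0. Dosing was ip starting 24 h later, as a sonicated solution or suspension in 0.9% NaCl with 0.5% Tween-80, over a wide dose range. Mice were followed daily until death. Median survival T/C was taken from survivors per NCI protocols, and ILS = (T/C − 1) × 100. Active range means doses giving ILS ≥25%; optimal dose means greatest ILS.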

Assay [4] relates to L1210. The assay is described as follows: Antitumor activity was determined against the ic implanted L1210 lymphoid leukemia in mice by median survival time at 300 mg/kg (1 qd treatment schedule) dosage; 14.5/7.0.
Assay [5] concerns L1210. The assay is described as follows: Antitumor activity was determined against the ic implanted L1210 lymphoid leukemia in mice by range in survival days at 300 mg/kg (1 qd treatment schedule) dosage; Range is 14-18. It counts as functional, Mus musculus.
Assay [6] deals with P388. The assay is described as follows: Antitumor activity was determined against the ip implanted P388 leukemia in mice by range in survival days at 200 mg/kg (1 qd treatment schedule) dosage; Range is 24->45. It counts as functional, Mus musculus. The settings on record: route intraperitoneal.
For assay [7], the system named is L1210. The assay is described as follows: Antitumor activity against the ip implanted L1210 leukemia in mice expressed as optimal dose (1 qd treatment schedule) required to produce greatest increase in life span was determined. It counts as functional, Mus musculus. A digest of the protocol:
(§3)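 DBA/2J mice, groups of 6 (23-28 g), were inoculated ip with 1 × 10^6 L1210 cells on day 0. Dosing was ip from 24 h, in 0.9% NaCl with 0.5% Tween-80 (sonicated solution or suspension). Mice were observed daily until death or day 45. Median survival T/C followed NCI protocols, and ILS = (T/C − 1) × 100. Active range means doses giving ILS ≥25%; optimal dose means greatest ILS.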

Assay [8] deals with L1210. Kind of assay: Antitumor activity was determined against the ip implanted L1210 leukemia in mice by change in […] at 200 mg/kg (treatment of 1qd schedule) dosage. It counts as functional, Mus musculus. The note with it: route intraperitoneal. A digest of the protocol:
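DBA/2J mice, 6 per group (wt 23-28 g), inoculated ip with 1×10^6 L1210 cells on day 0. Treatment was given ip in 0.9% NaCl with 0.5% Tween-80, starting 24 h later. Weight change was taken on day 8. Mice were observed daily until death or 45 days. Median survival T/C and %ILS = (T/C − 1) × 100 came from survivors per NCI protocols, and 45-day survivors were counted.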

In assay [9] the test system is L1210. Kind of assay: Antitumor activity against the ic implanted L1210 lymphoid leukemia in mice expressed as optimal dose (1 qd treatment schedule) required to produce greatest increase in life span was determined. It counts as functional, Mus musculus. A digest of the protocol: as §2
Assay [10] relates to P388. Kind of assay: Antitumor activity was determined against the ip implanted P388 leukemia in mice by 45-day survivors in mice at 200 mg/kg (1 qd treatment schedule) dosage. It counts as functional, Mus musculus. The note with it: route intraperitoneal. A digest of the protocol:
(§4)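 DBA/2J mice, 23-33 g, in groups of 6, were inoculated ip with 1×10^6 P388 cells on day 0. Dosing was ip from 24 h on the stated schedules, in 0.9% NaCl with 0.5% Tween-80 (sonicated solution or suspension). Survival was followed daily until death or 45 days. Median T/C was calculated from survivors per NCI protocols, with ILS = (T/C − 1) × 100.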

The test system of assay [11] is L1210. Kind of assay: Antitumor activity against ip implanted L1210 leukemia in mice expressed as active dose range (1 qd treatment schedule) required to produce increase in life span by >25% was determined; Range is 100-250. It counts as functional, Mus musculus. In a few lines:
as §3

Assay [12] relates to L1210. The assay is described as follows: Antitumor activity was determined against the ip implanted L1210 leukemia in mice by percent increase in life span at 200 mg/kg (treatment of 1qd schedule) dosage. The note with it: route intraperitoneal. Type of assay: functional, Mus musculus. A digest of the protocol:
(§5)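 DBA/2J mice in groups of 6 (wt 23-28 g) were inoculated ip with 1×10^6 L1210 cells on day 0. Dosing was ip from 24 h, in 0.9% NaCl with 0.5% Tween-80 (conjugates sonicated), across a range of doses. Mice were observed daily until death or 45 days. Median T/C was computed from survivors per NCI protocols, and ILS = (T/C − 1)×100.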

Assay [13] concerns P388. Kind of assay: Antitumor activity was determined against the ip implanted P388 leukemia in mice by change in […] at 200 mg/kg (1 qd treatment schedule) dosage. It counts as functional, Mus musculus. The note with it: route intraperitoneal. A digest of the protocol:
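P388 leukemia, 1×10^6 cells implanted ip on day 0 into DBA/2J mice, groups of 6 (wt 23-33 g). Dosing ip started 24 h post-inoculation, vehicle 0.9% NaCl containing 0.5% Tween-80. Animals were observed daily until death or 45 days. Outputs were weight change, median survival T/C from survivors per NCI protocols, and %ILS = (T/C − 1) × 100.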

Assay [14] relates to L1210. Kind of assay: Antitumor activity was determined against the ip implanted L1210 leukemia in mice by percent median survival rate (treated/control) at 200 mg/kg (treatment of 1qd schedule) dosage; 19.5/7.0. The settings on record: route intraperitoneal. It counts as functional, Mus musculus. A digest of the protocol:
(§6)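 DBA/2J mice, 23-28 g, in groups of 6, were inoculated ip with 1×10^6 L1210 cells on day 0. Dosing was ip starting 24 h later on the stated daily schedules. Conjugates were given as sonicated solutions and reference prodrugs as suspensions in 0.9% NaCl with 0.5% Tween-80. Mice were observed daily until death or 45 days. Median survival T/C was calculated from survivors per NCI protocols.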

For assay [15], the system named is P388. The assay is described as follows: Antitumor activity was determined against the ip implanted P388 leukemia in mice by percent median survival rate (treated/control) at 200 mg/kg (1 qd treatment schedule) dosage; >45.0/12.0. The settings on record: route intraperitoneal. Type of assay: functional, Mus musculus.
The subject of assay [16] is L1210. Kind of assay: Antitumor activity was determined against the ip implanted L1210 leukemia in mice by 45-day survivors in mice at 200 mg/kg (treatment of 1qd schedule) dosage. It counts as functional, Mus musculus. The note with it: route intraperitoneal. In a few lines:
as §5

Assay [17] relates to P388. The assay is described as follows: Antitumor activity was determined against the ip implanted P388 leukemia in mice by percent increase in life span at 200 mg/kg (1 qd treatment schedule) dosage. Type of assay: functional, Mus musculus. The note with it: route intraperitoneal. In a few lines: as §4
In assay [18] the test system is L1210. The assay is described as follows: Antitumor activity was determined against the ip implanted L1210 leukemia in mice by range in survival days at 200 mg/kg (treatment of 1qd schedule) dosage; Range is 14-23. It counts as functional, Mus musculus. The note with it: route intraperitoneal. A digest of the protocol:
as §6

The test system of assay [19] is P388. The assay is described as follows: Antitumor activity against the ip implanted P388 leukemia in mice expressed as optimal dose (1 qd treatment schedule) required to produce greatest increase in life span was determined. It counts as functional, Mus musculus. A digest of the protocol: as §1

The T/C is the result in the treated group divided by that in the control group, in per cent. As to `CCCCCCCCCCCCCCCC(=O)Nc1ccn([C@@H]2O[C@H](CO)[C@@H](O)[C@@H]2O)c(=O)n1`, the Weight change with L1210 [1] is recorded as -2.04 g mouse-1; in the assay on L1210 [8], -0.5 g mouse-1; with P388 [13] it was 0.75 g mouse-1. Moreover, the figures for the Active dose range in the assay with P388 [2] and in the assay with L1210 [11] were 200 mg/kg/day and 100 mg/kg/day, respectively. Further, the ILS with L1210 [3] is listed as 107; in the assay with L1210 [12] it was 179; in the assay on P388 [17], greater than 275. Moreover, the median survival time stood at 14.5 days in the assay with L1210 [4] and 19.5 days in the assay on L1210 [14]. Besides, the results for the Range in the assay on L1210 [5], in the assay with P388 [6] and in the assay on L1210 [18] were 14, 24 and 14, respectively. Moreover, the Optimal dose worked out at 200 mg/kg/day in the assay with L1210 [7], 300 mg in the assay with L1210 [9] and 200 mg in the assay with P388 [19]. Moreover, the Survivors was determined as 5 with P388 [10] and 0 in the assay with L1210 [16]. Further, the T/C with P388 [15] is greater than 45%.
